Here are results for twelve compounds from ChEMBL document CHEMBL2406930, “Synthesis and electrochemical and biological studies of novel coumarin-chalcone hybrid compounds” (J Med Chem, 2013).

Series [1] can be described thus: Cytotoxicity against BAEC assessed as cell viability at 50 uM after 24 hrs by MTT assay. More on the design: species or system Bos taurus. Conditions: cattle, BAEC cells; read-out: Activity. A digest of the protocol:
(§1)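 BAEC seeded at 10^4–10^5 cells/mL were grown to 60–70% confluency and exposed to compound (10–50 µM) for 24 h. Medium was then replaced and MTT added for 2 h at 37 °C. Formazan was dissolved in DMSO and read at 570 nm. Viability was taken relative to solvent-only wells, n = 3, mean ± SEM.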
(In general: Formazan colour is commonly taken as a measure of viable cells.)

A short description of series [2]: Antioxidant activity assessed as trolox equivalents of peroxyl radical scavenging activity at 0.3 to 2 uM preincubated for 15 mins by ORAC assay relative to control. It is filed as functional. A digest of the protocol: (§2)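 Peroxyl radical scavenging by ORAC-FL in 75 mM sodium phosphate buffer (pH 7.4) at 37 °C. Fluorescein was 70 nM final. Compounds in methanol were tested at 0.3–2 µM for monohydroxy and 0.5–7 µM for dihydroxy derivatives, preincubated 15 min, then AAPH was added (18 mM final). Fluorescence (ex 485, em 528 nm) was read each minute for 120 min. Net AUC minus methanol blank was referenced to Trolox (0.5–2.5 µM).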

A short description of series [3]: Cytotoxicity against BAEC assessed as cell viability at 10 uM after 24 hrs by MTT assay. Set-up: species or system Bos taurus. Conditions: cattle, BAEC cells; read-out: Activity. The essentials:
as §1

A short description of series [4]: Antioxidant activity assessed as hydroxyl radical scavenging activity at 4 mM after 5 mins by ESR spectroscopy analysis.
Series [5] in a line: Cytotoxicity against BAEC assessed as cell viability at 20 uM after 24 hrs by MTT assay. More on the design: species or system Bos taurus. Conditions: cattle, BAEC cells; read-out: Activity. A digest of the protocol: as §1
The nature of series [6]: Antioxidant activity assessed as peroxyl radical scavenging activity by ORAC assay relative to trolox. It is filed as functional. A digest of the protocol:
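Fluorescein-based ORAC in 75 mM sodium phosphate buffer pH 7.4 with FL 70 nM (final). Compounds in methanol at 0.3–2 µM (monohydroxy) or 0.5–7 µM (dihydroxy) preincubated 15 min at 37 °C, then AAPH 18 mM (final) added. Fluorescence (ex 485, em 528 nm) read every 1 min for 120 min. Net AUC minus methanol blank, expressed against Trolox calibration (0.5–2.5 µM).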

Series [7] in a line: (§3) Cytoprotective activity against peroxynitrite-induced toxicity in BAEC assessed as cell viability at 20 uM after 24 hrs by MTT assay. It is filed as functional. Conditions: Bos taurus, read-out: Activity. The essentials:
(§4)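 Bovine aortic endothelial cells (BAEC) in DMEM with 10% FBS, endothelial growth supplement and no antibiotics were grown to 60–70% confluency. They were pretreated 24 h with compound at 10 or 20 µM, then washed twice with PBS. Insult was 1 mM H2O2 for 2 h, or 500 µM SIN-1 (peroxynitrite source) for 4 h. Viability was read by MTT reduction, formazan in DMSO, A570.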

The nature of series [8]: (§5) Cytoprotective activity against H2O2-induced toxicity in BAEC assessed as cell viability at 10 uM after 24 hrs by MTT assay. In kind it is functional. Conditions: Bos taurus, read-out: Activity. The essentials: as §4
Series [9] deals with BAEC. Described as §3. Conditions: Bos taurus. It is filed as functional. The essentials: as §4
A short description of series [10]: Antioxidant activity assessed as trolox equivalents of peroxyl radical scavenging activity at 0.7 to 7 uM preincubated for 15 mins by ORAC assay relative to control. In kind it is functional. Conditions: 0.5 to 7 uM; in the assay text read “0.5 to 7 uM” for “0.7 to 7 uM”. The essentials:
as §2

The subject of series [11] is BAEC. Described as §5. Conditions: Bos taurus. In kind it is functional. A digest of the protocol:
as §4

The source made the active and inactive calls. The rule behind the calls is not given here.

With `O=C(c1ccc(O)c(O)c1)c1cc2cccc(O)c2oc1=O`, the viability at 24 h, 50 µM in series [1] came to 63%. The Ratio in series [2] was determined as 8.1. Moreover, the viability at 24 h, 10 µM in [3] stood at 49%. In addition, the Activity in series [4] turned out to be 75%. Also, the viability at 24 h, 20 µM in series [5] is 68%.

In the case of `Oc1cc(O)c2c(c1)OC(c1ccc(O)c(O)c1)C(O)C2` (stereo not drawn), the Ratio in series [6] was determined as 6.8.

Consider `Cc1c(C)c2c(c(C)c1O)CCC(C)(C(=O)O)O2` (stereo not drawn), for which the Ratio in [2] was determined as 1. Further, the Activity in series [4] stood at 31%.

For the compound `O=C(c1ccc(O)cc1)c1cc2cc(Br)ccc2oc1=O`, the viability at 24 h, 50 µM in [1] is 104%. For the same compound, in series [2], the Ratio was determined as 9.5. Further, the viability at 24 h, 10 µM in series [3] came to 95%. Moreover, the viability at 20 µM in [7] is 90%. In addition, the Activity in series [4] turned out to be 28%. Moreover, in [5], the viability at 24 h, 20 µM worked out at 93%.

Consider `Cc1cccc2cc(C(=O)c3ccc(O)cc3)c(=O)oc12`, for which the viability at 24 h, 50 µM in series [1] was 101%. Also, the Ratio in series [2] was found to be 10.9. In addition, in series [3], the viability at 24 h, 10 µM was determined as 87%. In [7], the viability at 20 µM is 90%. Further, the Activity in series [4] is 45%. Besides, the viability at 10 µM in series [8] turned out to be 40%. Also, the viability at 24 h, 20 µM in series [5] came out at 82%.

As for `O=C(c1ccccc1)c1cc2cc(O)ccc2oc1=O`, the viability at 24 h, 50 µM in series [1] is 86%. In series [2], the Ratio was found to be 11.5. In series [3], the viability at 24 h, 10 µM turned out to be 88%. The outcome in the series on BAEC [9] was inactive. Moreover, the Activity in [4] worked out at 39%. In addition, in [8], the viability at 10 µM came out at 40%. In addition, the viability at 24 h, 20 µM in series [5] is 95%.

In the case of `O=c1c(O)c(-c2ccc(O)c(O)c2)oc2cc(O)cc(O)c12`, the Ratio in series [6] was 7.3.

For `O=C(c1ccc(O)c(O)c1)c1cc2cc(Br)cc(O)c2oc1=O`, the viability at 24 h, 50 µM in series [1] was determined as 71%. In series [2], the Ratio was found to be 8.8. For the same compound, the viability at 24 h, 10 µM in [3] is 64%. In series [4], the Activity came out at 100%. In addition, the viability at 24 h, 20 µM in [5] came out at 23%.

For `O=C(c1ccccc1)c1cc2cc(Br)cc(O)c2oc1=O`, the viability at 24 h, 50 µM in series [1] came to 93%. For the same compound, in series [2], the Ratio was found to be 8.3. Further, the viability at 24 h, 10 µM in series [3] came out at 96%. In series [7], the viability at 20 µM was determined as 90%. For the same compound, the Activity in [4] turned out to be 65%. In series [5], the viability at 24 h, 20 µM was 101%.

As to `O=C(c1ccc(O)cc1)c1cc2ccccc2oc1=O`, the viability at 24 h, 50 µM in series [1] is 44%. Further, the Ratio in series [2] was 9.2. Moreover, the viability at 24 h, 10 µM in series [3] was 76%. Moreover, the Activity in series [4] was determined as 26%. In [5], the viability at 24 h, 20 µM came out at 60%.

For the compound `O=C(c1ccc(O)cc1)c1cc2cc(O)ccc2oc1=O`, the viability at 24 h, 50 µM in series [1] was 93%. Besides, the Ratio in series [2] was found to be 14.1. Besides, in [3], the viability at 24 h, 10 µM is 68%. In addition, the viability at 20 µM in series [7] is 90%. The Activity in series [4] stood at 58%. Moreover, in series [5], the viability at 24 h, 20 µM came out at 94%.

Regarding `O=C(c1ccc(O)c(O)c1)c1cc2cc(Br)ccc2oc1=O`, the viability at 24 h, 50 µM in series [1] stood at 92%. In series [3], the viability at 24 h, 10 µM was 102%. In addition, the Ratio in series [10] was 13. Moreover, the result in the series with BAEC [9] and in the series with BAEC [11] was inactive. Besides, the Activity in series [4] was 100%. Also, the viability at 24 h, 20 µM in [5] worked out at 100%.
